# Test results from ChEMBL document CHEMBL1124774, “Synthesis and biological activity of some derivatives of rifamycin P” (1990).
# Experiments:
# Format in all cases: functional
# Escherichia coli = assay: In vitro antibacterial activity of compound against Escherichia coli SKF 12140
# Klebsiella pneumoniae = assay: In vitro antibacterial activity of compound against Klebsiella pneumoniae ISM
# [1] = system: Mycobacterium scrofulaceum; assay: In vitro activity of compound against slowly growing Mycobacterium scrofulaceum 1292
# Procedure, shortened: (§1)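 Medium was Middlebrook 7H10 agar with 2% glycerol and 10% OADC. Organisms from Loevenstein-Jensen slants were grown in 7H9 broth with 0.5% Tween and 10% OADC, adjusted to McFarland no. 1, and spotted with a multipoint inoculator. Sealed plates were incubated at 22, 30 or 37 °C for 4-20 days depending on strain.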
# [2] = system: Mycobacterium scrofulaceum; assay: In vitro activity of compound against slowly growing Mycobacterium scrofulaceum 1293; procedure, shortened: as §1
# [3] = system: Mycobacterium scrofulaceum; assay: In vitro activity of compound against slowly growing Mycobacterium scrofulaceum 1297; procedure, shortened: as §1
# [4] = system: Mycobacterium scrofulaceum; assay: In vitro activity of compound against slowly growing Mycobacterium scrofulaceum 1301; procedure, shortened: as §1
# [5] = system: Mycolicibacterium smegmatis; assay: In vitro activity of compound against rapidly growing Mycobacterium smegmatis 139; procedure, shortened: as §1
# [6] = system: Mycolicibacterium smegmatis; assay: In vitro activity of compound against rapidly growing Mycobacterium smegmatis 1442; procedure, shortened: as §1
# [7] = system: Mycolicibacterium smegmatis; assay: In vitro activity of compound against rapidly growing Mycobacterium smegmatis 31; procedure, shortened: as §1
# Mycobacterium xenopi [8] = assay: In vitro activity compound against slowly growing Mycobacterium xenopi 1446; procedure, shortened: as §1
# Mycobacterium xenopi [9] = assay: In vitro activity of compound against slowly growing Mycobacterium xenopi 554; procedure, shortened: as §1
# Mycobacterium xenopi [10] = assay: In vitro activity of compound against slowly growing Mycobacterium xenopi 555; procedure, shortened: as §1
# Mycolicibacterium phlei [11] = assay: In vitro activity of compound against rapidly growing Mycobacterium phlei 141; procedure, shortened: as §1
# Mycolicibacterium phlei [12] = assay: In vitro activity of compound against rapidly growing Mycobacterium phlei 1283; procedure, shortened: as §1
# Mycolicibacterium phlei [13] = assay: In vitro activity of compound against rapidly growing Mycobacterium phlei 1289; procedure, shortened: as §1
# Mycobacterium kansasii [14] = assay: In vitro activity of compound against slowly growing Mycobacterium kansasii 1299; procedure, shortened: as §1
# Mycobacterium marinum [15] = assay: In vitro activity of compound against slowly growing Mycobacterium marinum 1388; procedure, shortened: as §1
# Mycobacterium marinum [16] = assay: In vitro activity of compound against slowly growing Mycobacterium marinum 1390; procedure, shortened: as §1
# Mycobacterium marinum [17] = assay: In vitro activity of compound against slowly growing Mycobacterium marinum 1391; procedure, shortened: as §1
# [18] = system: Mycolicibacterium fortuitum; assay: In vitro activity of compound against rapidly growing Mycobacterium fortuitum 114; procedure, shortened: as §1
# [19] = system: Mycolicibacterium fortuitum; assay: In vitro activity of compound against rapidly growing Mycobacterium fortuitum 1285; procedure, shortened: as §1
# [20] = system: Mycolicibacterium fortuitum; assay: In vitro activity of compound against rapidly growing Mycobacterium fortuitum 1287; procedure, shortened: as §1
# [21] = system: Mycolicibacterium fortuitum; assay: In vitro activity compound against rapidly growing Mycobacterium fortuitum 1302; procedure, shortened: as §1
# [22] = system: Mycolicibacterium fortuitum; assay: In vitro activity of compound against rapidly growing Mycobacterium fortuitum 140; procedure, shortened: as §1
# [23] = system: Mycolicibacterium fortuitum; assay: In vitro activity compound against rapidly growing Mycobacterium fortuitum 1440; procedure, shortened: as §1
# [24] = system: Mycolicibacterium fortuitum; assay: In vitro activity of compound against rapidly growing Mycobacterium fortuitum 646; procedure, shortened: as §1
# [25] = system: Mycolicibacterium fortuitum; assay: In vitro activity of compound against rapidly growing Mycobacterium fortuitum 726; procedure, shortened: as §1
# Mycobacterium gordonae [26] = assay: In vitro activity of compound against slowly growing Mycobacterium gordonae 1294; procedure, shortened: as §1
# Mycobacterium gordonae [27] = assay: In vitro activity of compound against slowly growing Mycobacterium gordonae 1441; procedure, shortened: as §1
# Mycobacterium kansasii [28] = assay: In vitro activity of compound against slowly growing Mycobacterium kansasii 1291; procedure, shortened: as §1
# Mycobacterium kansasii [29] = assay: In vitro activity of compound against slowly growing Mycobacterium kansasii 1298; procedure, shortened: as §1
# [30] = system: Mycolicibacterium flavescens; assay: In vitro activity of compound against rapidly growing Mycobacterium flavescens 1284; procedure, shortened: as §1
# [31] = system: Mycolicibacterium flavescens; assay: In vitro activity of compound against rapidly growing Mycobacterium flavescens 1286; procedure, shortened: as §1
# Mycobacterium marinum [32] = assay: In vitro activity of compound against slowly growing Mycobacterium marinum 1392 h; procedure, shortened: as §1
# Mycobacterium marinum [33] = assay: In vitro activity of compound against slowly growing Mycobacterium marinum 1393; procedure, shortened: as §1
# Mycobacterium marinum [34] = assay: In vitro activity of compound against slowly growing Mycobacterium marinum 1394; procedure, shortened: as §1
# Mycobacterium marinum [35] = assay: In vitro activity of compound against slowly growing Mycobacterium marinum 1447; procedure, shortened: as §1
# [36] = system: Mycobacterium tuberculosis; assay: In vitro antibacterial activity of compound against Mycobacterium tuberculosis H37Rv ATCC 9660
# Mycobacteroides chelonae = assay: In vitro activity of compound against rapidly growing Mycobacterium chelonae 1443; procedure, shortened: as §1
# Mycobacterium avium [37] = assay: 50% inhibition of the 20 Mycobacterium (MAC) avium complex clinical isolates
# Procedure, shortened: (§2)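 Agar-dilution MICs, 2-fold dilutions over 128-0.0001 μg/mL, on Middlebrook 7H10 agar with 2% glycerol and 10% OADC. Organisms from Loevenstein-Jensen slants were grown in 7H9 broth with 0.5% Tween and 10% OADC, adjusted to McFarland no. 1, and spotted with a multipoint inoculator. Plates were sealed and incubated at 22, 30 or 37 °C for 4-20 days depending on strain.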
# Mycobacterium avium [38] = assay: Minimum inhibitory concentration of compound against 20 Mycobacterium avium complex (MAC) clinical isolates; procedure, shortened: as §2
# Neisseria gonorrhoeae = assay: In vitro antibacterial activity of compound against Neisseria gonorrhoeae ISM 68/126
# Pseudomonas aeruginosa = assay: In vitro antibacterial activity of compound against Pseudomonas aeruginosa ATCC 10145
# Procedure, shortened: (§3)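 Twofold microdilution MIC in Iso-Sensitest broth over 128-0.0001 µg/mL. Inoculum was 10^4 cfu/mL, with incubation at 37 °C for 18-24 h.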
# Proteus vulgaris = assay: In vitro antibacterial activity of compound against Proteus vulgaris X19H ATCC 881
# [39] = system: Staphylococcus epidermidis; assay: In vitro antibacterial activity of compound against Staphylococcus epidermidis ATCC 12228; procedure, shortened: as §3
# Streptococcus pyogenes = assay: In vitro antibacterial activity of compound against Streptococcus pyogenes C 203 SKF 13400
# Procedure, shortened: (§4)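 Streptococcal MICs were run by twofold microdilution in Todd-Hewitt broth over 128-0.0001 µg/mL. Inoculum was 10^4 cfu/mL, with incubation at 37 °C for 18-24 h.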
# Staphylococcus aureus = assay: In vitro antibacterial activity of compound against Staphylococcus aureus Tour L 165; procedure, shortened: as §3
# Streptococcus pneumoniae = assay: In vitro antibacterial activity of compound against Streptococcus pneumoniae UC 41; procedure, shortened: as §4
# Enterococcus faecalis = assay: In vitro antibacterial activity of compound against Streptococcus faecalis ATCC 7080.; procedure, shortened: as §3
# [40] = system: Mycolicibacterium fortuitum; assay: In vitro activity of compound against rapidly growing Mycobacterium fortuitum 645; procedure, shortened: as §1
# Haemophilus influenzae = assay: In vitro antibacterial activity of compound against Haemophilus influenzae ATCC 19418
# Mycobacterium xenopi [41] = assay: In vitro activity of compound against slowly growing Mycobacterium xenopi 556; procedure, shortened: as §1
structure (smiles),measurement,setting,value
COC1/C=C/OC2(C)Oc3c(C)c(O)c4c(O)c(c5c(c4c3C2=O)=NC2(CCN(CC(C)C)CC2)N=5)NC(=O)/C(C)=C\C=C\C(C)C(O)C(C)C(O)C(C)C(OC(C)=O)C1C (configuration not stated),MIC,Escherichia coli,16 µg/mL
same,MIC,Klebsiella pneumoniae,16 µg/mL
same,MIC50,[1],0.032 µg/mL
same,MIC50,[2],0.032 µg/mL
same,MIC50,[3],0.063 µg/mL
same,MIC50,[4],2 µg/mL
same,MIC50,[5],4 µg/mL
same,MIC50,[6],4 µg/mL
same,MIC50,[7],4 µg/mL
same,MIC50,Mycobacterium xenopi [8],0.125 µg/mL
same,MIC50,Mycobacterium xenopi [9],0.125 µg/mL
same,MIC50,Mycobacterium xenopi [10],0.125 µg/mL
same,MIC50,Mycolicibacterium phlei [11],0.061 µg/mL
same,MIC50,Mycolicibacterium phlei [12],0.016 µg/mL
same,MIC50,Mycolicibacterium phlei [13],2 µg/mL
same,MIC50,Mycobacterium kansasii [14],0.5 µg/mL
same,MIC50,Mycobacterium marinum [15],0.25 µg/mL
same,MIC50,Mycobacterium marinum [16],1 µg/mL
same,MIC50,Mycobacterium marinum [17],0.25 µg/mL
same,MIC50,[18],8 µg/mL
same,MIC50,[19],4 µg/mL
same,MIC50,[20],1 µg/mL
same,MIC50,[21],1 µg/mL
same,MIC50,[22],4 µg/mL
same,MIC50,[23],16 µg/mL
same,MIC50,[24],8 µg/mL
same,MIC50,[25],16 µg/mL
same,MIC50,Mycobacterium gordonae [26],0.5 µg/mL
same,MIC50,Mycobacterium gordonae [27],1 µg/mL
same,MIC50,Mycobacterium kansasii [28],1 µg/mL
same,MIC50,Mycobacterium kansasii [29],0.063 µg/mL
same,MIC50,[30],8 µg/mL
same,MIC50,[31],0.063 µg/mL
same,MIC50,Mycobacterium marinum [32],0.25 µg/mL
same,MIC50,Mycobacterium marinum [33],0.25 µg/mL
same,MIC50,Mycobacterium marinum [34],0.25 µg/mL
same,MIC50,Mycobacterium marinum [35],0.25 µg/mL
same,MIC,[36],0.008 µg/mL
same,MIC50,Mycobacteroides chelonae,32 µg/mL
same,MIC50,Mycobacterium avium [37],1 µg/mL
same,MIC50,Mycobacterium avium [38],0.25 µg/mL
same,MIC,Neisseria gonorrhoeae,0.5 µg/mL
same,MIC,Pseudomonas aeruginosa,8 µg/mL
same,MIC,Proteus vulgaris,16 µg/mL
same,MIC,[39],0.032 µg/mL
same,MIC,Streptococcus pyogenes,0.032 µg/mL
same,MIC,Staphylococcus aureus,0.063 µg/mL
same,MIC,Streptococcus pneumoniae,0.032 µg/mL
same,MIC,Enterococcus faecalis,2 µg/mL
same,MIC50,[40],1 µg/mL
same,MIC,Haemophilus influenzae,0.125 µg/mL
same,MIC50,Mycobacterium xenopi [41],0.125 µg/mL
